Test results taken from ChEMBL document CHEMBL5058577, “EUbOPEN Chemogenomics Library 2 (Multiplex)” (2022).

System: HEK-293T
Experiment: Multiplex assay against HEK293T
Assay type: toxicity, cell-based
Conditions: human
Summary of the method: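 Tubulin, mitochondrial-mass and membrane-permeability phenotypes are per cents of healthy-nucleus cells. Cells were gated by CellPathfinder machine learning into Hoechst high-intensity objects or normal cells, normal cells into healthy, pyknosed or fragmented nuclei, and pyknosed cells into mitotic or apoptotic. Before that, live cells stained at seeding with Hoechst33342, BioTracker Green Microtubule Cytoskeleton Dye, MitoTracker Red and Annexin V Alexa Fluor 680 were imaged on a CQ1 microscope at 37°C and 5% CO2 after compound addition.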

[1] = 12 h, 1 µM, compound concentration 1 uM, replicate 1
[2] = 12 h, 1 µM, compound concentration 1 uM, replicate 2
[3] = 12 h, 10 µM, compound concentration 10 uM, replicate 1
[4] = 12 h, 10 µM, compound concentration 10 uM, replicate 2
[5] = 24 h, 1 µM, compound concentration 1 uM, replicate 1
[6] = 24 h, 1 µM, compound concentration 1 uM, replicate 2
[7] = 24 h, 10 µM, compound concentration 10 uM, replicate 1
[8] = 24 h, 10 µM, compound concentration 10 uM, replicate 2
[9] = 48 h, 1 µM, compound concentration 1 uM, replicate 1
[10] = 48 h, 1 µM, compound concentration 1 uM, replicate 2
[11] = 48 h, 10 µM, compound concentration 10 uM, replicate 1
[12] = 48 h, 10 µM, compound concentration 10 uM, replicate 2

## CN(C)C(=O)Cn1cc(-c2ccc(-c3cncc4ccccc34)cc2)cn1
[1]
  Population Apoptotic (%): 52%
  Population Fragmented Nuclei (%): 5%
  Population Healthy Nuclei (%): 81%
  Population Hoechst High Intensity Objects (%): 7%
  Population Membrane Permeable-Phenotype (%): 0%
  Population Mitochondria Different-Phenotype (%): 50%
  Population Mitotic Cells (%): 47%
  Population Normal (%): 92%
  Population Pyknosed Nuclei (%): 12%
  Population Tubulin-Different-Phenotype (%): 35%
  Total Cell Count: 411
[2]
  Population Apoptotic (%): 40%
  Population Fragmented Nuclei (%): 4%
  Population Healthy Nuclei (%): 80%
  Population Hoechst High Intensity Objects (%): 2%
  Population Mitochondria Different-Phenotype (%): 58%
  Population Mitotic Cells (%): 59%
  Population Normal (%): 97%
  Population Pyknosed Nuclei (%): 14%
  Population Tubulin-Different-Phenotype (%): 23%
  Total Cell Count: 337
[3]
  Population Apoptotic (%): 48%
  Population Fragmented Nuclei (%): 8%
  Population Healthy Nuclei (%): 73%
  Population Hoechst High Intensity Objects (%): 6%
  Population Membrane Permeable-Phenotype (%): 0%
  Population Mitochondria Different-Phenotype (%): 65%
  Population Mitotic Cells (%): 51%
  Population Normal (%): 93%
  Population Pyknosed Nuclei (%): 17%
  Population Tubulin-Different-Phenotype (%): 47%
  Total Cell Count: 264
[4]
  Population Apoptotic (%): 69%
  Population Healthy Nuclei (%): 76%
  Population Hoechst High Intensity Objects (%): 19%
  Population Mitochondria Different-Phenotype (%): 69%
  Population Mitotic Cells (%): 30%
  Population Normal (%): 80%
  Population Pyknosed Nuclei (%): 15%
  Population Tubulin-Different-Phenotype (%): 43%
  Total Cell Count: 321
[5]
  Population Apoptotic (%): 47%
  Population Fragmented Nuclei (%): 10%
  Population Healthy Nuclei (%): 79%
  Population Hoechst High Intensity Objects (%): 6%
  Population Membrane Permeable-Phenotype (%): 0%
  Population Mitochondria Different-Phenotype (%): 38%
  Population Mitotic Cells (%): 52%
  Population Normal (%): 93%
  Population Pyknosed Nuclei (%): 10%
  Population Tubulin-Different-Phenotype (%): 24%
  Total Cell Count: 498
[6]
  Population Apoptotic (%): 40%
  Population Fragmented Nuclei (%): 6%
  Population Healthy Nuclei (%): 82%
  Population Hoechst High Intensity Objects (%): 7%
  Population Mitochondria Different-Phenotype (%): 45%
  Population Mitotic Cells (%): 60%
  Population Normal (%): 92%
  Population Tubulin-Different-Phenotype (%): 23%
  Total Cell Count: 355
[7]
  Population Apoptotic (%): 48%
  Population Fragmented Nuclei (%): 9%
  Population Healthy Nuclei (%): 75%
  Population Hoechst High Intensity Objects (%): 6%
  Population Membrane Permeable-Phenotype (%): 0%
  Population Mitochondria Different-Phenotype (%): 65%
  Population Mitotic Cells (%): 51%
  Population Normal (%): 93%
  Population Pyknosed Nuclei (%): 14%
  Population Tubulin-Different-Phenotype (%): 44%
  Total Cell Count: 283
[8]
  Population Apoptotic (%): 45%
  Population Fragmented Nuclei (%): 10%
  Population Hoechst High Intensity Objects (%): 14%
  Population Mitochondria Different-Phenotype (%): 53%
  Population Mitotic Cells (%): 54%
  Population Normal (%): 85%
  Population Pyknosed Nuclei (%): 13%
  Population Tubulin-Different-Phenotype (%): 30%
  Total Cell Count: 362
[9]
  Population Apoptotic (%): 35%
  Population Fragmented Nuclei (%): 19%
  Population Healthy Nuclei (%): 74%
  Population Hoechst High Intensity Objects (%): 8%
  Population Membrane Permeable-Phenotype (%): 1%
  Population Mitochondria Different-Phenotype (%): 40%
  Population Mitotic Cells (%): 64%
  Population Normal (%): 91%
  Population Pyknosed Nuclei (%): 6%
  Population Tubulin-Different-Phenotype (%): 25%
  Total Cell Count: 554
[10]
  Population Apoptotic (%): 60%
  Population Fragmented Nuclei (%): 11%
  Population Healthy Nuclei (%): 82%
  Population Hoechst High Intensity Objects (%): 5%
  Population Membrane Permeable-Phenotype (%): 0%
  Population Mitochondria Different-Phenotype (%): 32%
  Population Mitotic Cells (%): 39%
  Population Normal (%): 94%
  Population Pyknosed Nuclei (%): 5%
  Population Tubulin-Different-Phenotype (%): 17%
  Total Cell Count: 430
[11]
  Population Apoptotic (%): 66%
  Population Fragmented Nuclei (%): 23%
  Population Healthy Nuclei (%): 63%
  Population Hoechst High Intensity Objects (%): 11%
  Population Membrane Permeable-Phenotype (%): 0%
  Population Mitochondria Different-Phenotype (%): 56%
  Population Mitotic Cells (%): 33%
  Population Normal (%): 88%
  Population Pyknosed Nuclei (%): 12%
  Population Tubulin-Different-Phenotype (%): 30%
  Total Cell Count: 379
[12]
  Population Apoptotic (%): 59%
  Population Healthy Nuclei (%): 70%
  Population Hoechst High Intensity Objects (%): 8%
  Population Mitochondria Different-Phenotype (%): 43%
  Population Mitotic Cells (%): 40%
  Population Normal (%): 91%
  Population Pyknosed Nuclei (%): 6%
  Population Tubulin-Different-Phenotype (%): 23%
  Total Cell Count: 429
